KCNQ1 inh – inhibitors of human KCNQ1 channel, primary screen, cell-based, thallium flux, high-throughput; 1.3% of 310,000 active; CHO-K1 KCNQ1, FluxOR thallium flux fluorescence; hits give high values; Potassium voltage-gated channel subfamily KQT member 1 (Homo sapiens), P51787; AID 2642, 2010; B-score at 10 µM;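 active = compounds whose thallium flux B-score, printed positive for inhibition, exceeds three library SD while starting fluorescence stays within three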;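 note: channel opened by potassium depolarization with thallium stimulus after 20 min compound exposure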
KCNK3 inh – human KCNK3 channel inhibitors, primary screen, CHO cells, FluxOR thallium flux, B-score | Potassium channel subfamily K member 3 (Homo sapiens), O14649 | 0.84% of 340,000 active | AID 602410, 2012 | B-score at 10 µM | FluxOR fluorescence; hits give low values;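 active = B-score under library mean minus 4 SD, starting fluorescence ratio at most library mean plus 5 SD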;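 note: more negative B-score means stronger inhibition of thallium flux through KCNK3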
Kir21 inh – inhibitors of mouse Kir2.1 inward-rectifier potassium channel; 0.85% of 310,000 active; B-score at 10 µM; HEK293-Kir2.1, FluxOR thallium flux fluorescence; hits give low values; AID 1672, 2009;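 active = fluorescence ratio B-score at or below minus 3 SD of library scores, with starting-brightness B-score within 2 SD, cut at about -4.2 in these data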;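 note: channel flux triggered by added potassium and thallium sulfate stimulus; B-score of peak minus minimum fluorescence over baseline after thallium stimulus; more negative B-score means stronger Kir2.1 block with less thallium influx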
KCNQ1 act – potentiators or activators of KCNQ1 channel, primary screen, cell-based, thallium flux, high-throughput. Potassium voltage-gated channel subfamily KQT member 1 (Homo sapiens), P51787. CHO-K1 KCNQ1, thallium flux FluxOR fluorescence; hits give high values. B-score at 10 µM. 0.35% of 310,000 active;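 active = fluorescence ratio B-score, a plate-corrected score, at least three library SD, with initial intensity B-score within 5 SD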
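assay system = KCNQ1-transfected CHO-K1 cells | medium = assay buffer with matched DMSO | probe or stimulus = depolarizing K+/Tl+ stimulus, K2SO4 and Tl2SO4 each 12.5 mM in 5x stock | dosing = single dose | incubation = dye 90 min, compound 20 min, room temperature | detection = kinetic FluxOR fluorescence, 10 s baseline plus 110 s post-stimulus | evaluation = ratio B score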
hERG rescue – hERG rescue from dofetilide block, primary screen, cell-based, CHO-hERG, FluxOR thallium flux, dofetilide IC70; dofetilide IC70 present; activation (rescue from dofetilide block), less the hit threshold, % at 10 µM; 0.51% of 310,000 active; AID 1511, 2009;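 active = activation above the mean of controls blocked by dofetilide plus 5 SD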;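 note: thallium influx through hERG after potassium depolarization seen as dye fluorescence rise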
KCNK9 block – KCNK9 potassium channel inhibitors, primary screen, HEK293 cells, thallium flux. B-score at 10 µM. 1.2% of 310,000 active. FluxOR thallium flux fluorescence; hits give low values. Potassium channel subfamily K member 9 (Homo sapiens), Q9NPC2;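 active = ratio B-score over 3 SD below the library mean, with starting fluorescence within 5 SD of its mean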;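 note: negative B-score means less thallium flux so channel inhibition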
KCNQ1 block val – KCNQ1 potassium channel inhibitors, confirmation, cell-based, Tl flux, duplicate; shares compounds with KCNQ1 inh; KCNQ1 cell line, FluxOR thallium flux fluorescence; inhibition, % at 10 µM; 93% of 1,600 active; AID 588353, 2011;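 active = primary screen active, with duplicate mean exceeding buffer control mean plus 3 SD of buffer wells, cut at about 28% in these data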;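 note: 0% = buffer control ratio and 100% = XE991 inhibitor control ratio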
CHO KCNQ1 ctr – thallium flux effects in parental CHO cells, counter-screen for KCNQ1 inhibitor project, cell-based, Tl flux | shares compounds with KCNQ1 inh | parental CHO-K1, FluxOR thallium flux fluorescence ratio; hits give low values; zero means no signal rise above baseline | fluorescence ratio (Tl flux) at 10 µM | 21% of 1,600 active | AID 588366, 2011;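 active = mean of duplicate thallium-flux fluorescence ratios in parental host cells more than 5 SD below the buffer control mean, cut at about 0.38 in these data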;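 note: ratio is peak minus minimum fluorescence divided by baseline fluorescence; actives read low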
KCNQ1 APC inh – KCNQ1 channel inhibitors, confirmation, orthogonal assay, cell-based, automated electrophysiology. shares compounds with KCNQ1 inh. KCNQ1-CHO cells, automated patch clamp current. calls only at 10 µM. 20% of 490 active;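 active = KCNQ1 current drop exceeding 3 SD of negative control wells, seen in both duplicate runs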;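 note: steady state current during a 2 s step from -80 to +40 mV; negative values mean current inhibition and positive values mean potentiation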
KCNQ2 inh – KCNQ2 channel inhibition, selectivity assay for KCNQ1 inhibitor project, cell-based; shares compounds with KCNQ1 inh; KCNQ2 cells, FluxOR thallium flux fluorescence; inhibition, % at 10 µM; 71% of 1,600 active;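 active = mean percent inhibition of the KCNQ2 thallium signal more than 5 SD above the buffer-only control wells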;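 note: KCNQ2 expressed in CHO cells; 0% = buffer control wells and 100% = XE-991 inhibitor control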
KCNQ1 KCNE1 spec – KCNQ1/KCNE1 channel inhibition, selectivity assay for KCNQ1 inhibitor project, CHO-K1 cells, thallium flux, FluxOR; shares compounds with KCNQ1 inh; FluxOR thallium flux fluorescence; inhibition, % at 10 µM; 77% of 1,600 active;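 active = mean percent inhibition of duplicate wells above the buffer-only control mean plus 3 SD of those controls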;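 note: 0% = buffer only wells and 100% = XE-991 inhibitor control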
Target sequence (P51787 whole entry, looked up): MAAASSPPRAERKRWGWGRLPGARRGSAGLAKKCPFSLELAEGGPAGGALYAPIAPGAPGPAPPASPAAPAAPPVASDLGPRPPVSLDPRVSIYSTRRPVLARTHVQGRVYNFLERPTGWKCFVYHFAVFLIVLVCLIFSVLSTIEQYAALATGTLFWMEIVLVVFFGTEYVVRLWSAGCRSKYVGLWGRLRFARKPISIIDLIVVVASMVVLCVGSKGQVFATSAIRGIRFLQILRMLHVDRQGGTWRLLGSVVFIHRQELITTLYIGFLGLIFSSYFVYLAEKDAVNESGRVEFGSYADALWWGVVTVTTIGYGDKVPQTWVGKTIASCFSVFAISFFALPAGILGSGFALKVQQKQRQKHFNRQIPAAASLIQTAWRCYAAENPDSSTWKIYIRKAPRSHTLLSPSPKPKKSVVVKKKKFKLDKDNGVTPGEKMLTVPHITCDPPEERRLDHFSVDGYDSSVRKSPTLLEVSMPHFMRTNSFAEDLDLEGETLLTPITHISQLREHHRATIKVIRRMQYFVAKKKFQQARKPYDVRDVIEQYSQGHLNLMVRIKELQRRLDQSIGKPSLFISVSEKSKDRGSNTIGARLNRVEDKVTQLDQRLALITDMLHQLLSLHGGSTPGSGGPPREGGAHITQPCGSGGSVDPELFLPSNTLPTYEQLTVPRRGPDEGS
The depositor's hits bear a star. Only some compounds are listed: those with a hit (about 3.7% of all), similar ones and a draw of the others.

CCN(CC(=O)Nc1ccccc1C(F)(F)F)C(=O)c1cccc(S(=O)(=O)N2CCN(C)CC2)c1 was read as KCNQ1 inh inactive, KCNK3 inh inactive, Kir21 inh 2.4, KCNQ1 act inactive, hERG rescue -7 and KCNK9 block inactive.
COc1ccc(/C=N/NC(=O)c2cc3c(ccc4ccccc43)o2)c(OC)c1 was read as KCNQ1 inh 18*, KCNK3 inh inactive, Kir21 inh 0.08, KCNQ1 act inactive, hERG rescue -23, KCNK9 block inactive, KCNQ1 block val 82*, CHO KCNQ1 ctr 0.43, KCNQ2 inh 64%* and KCNQ1 KCNE1 spec 170%*.
Screening Cn1c(O)c(/C=N/NC(=O)c2cc3ccccc3cc2O)c2ccccc21 returned KCNQ1 inh 17*, KCNK3 inh inactive, Kir21 inh -6.3, KCNQ1 act inactive, hERG rescue -24, KCNK9 block inactive, KCNQ1 block val 101*, CHO KCNQ1 ctr 0.32*, KCNQ2 inh inactive and KCNQ1 KCNE1 spec inactive.
CCOC(=O)c1cc(C#N)c(Oc2ccc(F)cc2)nc1-c1ccccc1 was read as KCNQ1 inh 9*, KCNK3 inh inactive, Kir21 inh -0.01, KCNQ1 act inactive, hERG rescue -11, KCNK9 block inactive, KCNQ1 block val 70*, CHO KCNQ1 ctr 0.38*, KCNQ2 inh 76%* and KCNQ1 KCNE1 spec 104%*.
For CCn1nccc1C(=O)Nc1ccc(Cl)cn1 the results were KCNQ1 inh inactive, KCNK3 inh inactive, Kir21 inh 1.8, KCNQ1 act inactive, hERG rescue -8 and KCNK9 block inactive.
Screening O=S(=O)(NCCC1=CCCCC1)c1ccc(OC(F)(F)F)cc1 returned KCNQ1 inh 6*, KCNK3 inh inactive, Kir21 inh 1.1, KCNQ1 act inactive, hERG rescue -6, KCNK9 block inactive, KCNQ1 block val 56*, CHO KCNQ1 ctr 0.43, KCNQ2 inh 68%* and KCNQ1 KCNE1 spec 58%*.
Screening Cc1cccc(NC(=O)c2ccc(CN3CCc4ccccc4C3)cc2)c1C returned KCNQ1 inh inactive, KCNK3 inh inactive, Kir21 inh 0.75, KCNQ1 act inactive, hERG rescue -10 and KCNK9 block inactive.
Screening O=C(CCSc1ccccc1)N1CCN(c2ccccc2)CC1 returned KCNQ1 inh 7*, KCNK3 inh inactive, Kir21 inh 2.4, KCNQ1 act inactive, hERG rescue -12, KCNK9 block inactive, KCNQ1 block val 26*, CHO KCNQ1 ctr 0.47, KCNQ2 inh inactive and KCNQ1 KCNE1 spec 64%*.
`COC(=O)C1=C(C)N(Cc2ccccc2)C(=NCc2ccc(OC)cc2)N[C@H]1c1ccccc1` gave KCNK3 inh inactive.
For O=C1c2ccc([N+](=O)[O-])cc2C(=O)N1c1ccc(Cl)cn1 the results were KCNQ1 inh inactive, KCNK3 inh inactive, Kir21 inh -2.2, KCNQ1 act inactive, hERG rescue -11 and KCNK9 block inactive.
For CCOc1ccc(C(=O)Nc2ccc(NC(=O)c3ccccc3)cc2)cc1Br the results were KCNQ1 inh inactive, KCNK3 inh inactive, Kir21 inh 0.11, KCNQ1 act inactive, hERG rescue -7 and KCNK9 block inactive.
For CCOC(=O)c1c(C)n(C)c2ccc(O)c(CN3CCN(C)CC3)c12 the results were KCNQ1 inh inactive, KCNK3 inh inactive, Kir21 inh -0.52, KCNQ1 act inactive, hERG rescue -7 and KCNK9 block inactive.
`Cc1ccc(CN2CCN(/N=C/c3cccnc3)CC2)cc1` gave KCNQ1 inh inactive, KCNK3 inh inactive, Kir21 inh -0.3, KCNQ1 act inactive, hERG rescue -7 and KCNK9 block inactive.
COc1ccccc1NC(=O)CN1CCN(C2c3ccccc3-c3ccccc32)CC1 was read as KCNQ1 inh 7*, KCNK3 inh inactive, Kir21 inh -0.02, KCNQ1 act inactive, hERG rescue -6, KCNK9 block inactive, KCNQ1 block val 108*, CHO KCNQ1 ctr 0.42, KCNQ1 APC inh inactive, KCNQ2 inh 100%* and KCNQ1 KCNE1 spec 155%*.
`CCOC(=O)C1CCN(c2c(C(=O)c3ccccc3)cnc3ccc(Cl)cc23)CC1` gave KCNQ1 inh 6*, KCNK3 inh inactive, Kir21 inh 0.16, KCNQ1 act inactive, hERG rescue -11, KCNK9 block inactive, KCNQ1 block val 154*, CHO KCNQ1 ctr 0.41, KCNQ1 APC inh inactive, KCNQ2 inh 134%* and KCNQ1 KCNE1 spec 92%*.
For O=C(Nc1ccccc1N1CCCCC1)C1CCN(S(=O)(=O)c2cccc(C(F)(F)F)c2)CC1 the results were KCNQ1 inh 6*, KCNK3 inh inactive, Kir21 inh -0.72, KCNQ1 act inactive, hERG rescue -9, KCNK9 block inactive, KCNQ1 block val 62*, CHO KCNQ1 ctr 0.47, KCNQ2 inh 110%* and KCNQ1 KCNE1 spec 48%*.
For CCOc1cccc2cc(C(=O)NCc3ccccc3Cl)c(=O)oc12 the results were KCNQ1 inh inactive, KCNK3 inh inactive, Kir21 inh -1.6, KCNQ1 act inactive, hERG rescue -6 and KCNK9 block inactive.
Fc1ccccc1CN1CCCN(C(=S)Nc2cccc(Cl)c2)C1 was read as KCNQ1 inh 7*, KCNK3 inh inactive, Kir21 inh -0.01, KCNQ1 act inactive, hERG rescue -8, KCNK9 block inactive, KCNQ1 block val 47*, CHO KCNQ1 ctr 0.48, KCNQ2 inh 73%* and KCNQ1 KCNE1 spec inactive.

Screens from PubChem BioAssay.
